Laboratory results published in the array DNA melting data of Ke et al. (doi:10.1101/2024.01.08.574731).

What was measured:
[1] = melting temperature; fluorescence melt of hairpins on a sequencing array, two-state fit, raised by 9.35 °C to match UV melts; conditions: sodium 0.088 M
Outline: (§1)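 On a sequenced MiSeq flow cell, library hairpins with annealed Cy3 and quencher oligos were imaged for Cy3 fluorescence in 2.5 °C steps up to 60 °C, in 50 mM Na-HEPES pH 8.0, 25 mM NaCl. Normalisation used pre-quench Cy3 and control constructs. Bootstrapped two-state fits gave melting temperature and folding enthalpy, combined by inverse variance across four replicates and with fitted temperatures raised by 9.35 °C to match UV melts.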

[2] = folding enthalpy; higher = less favourable; fluorescence melt of hairpins on a sequencing array, two-state fit; conditions: sodium 0.088 M
Outline: as §1

Q: Which Tm [1] does the source give for GGAACGCCGAAAGGCTCC (((..(((....)))))) here?
A: Its Tm is 33 °C.

Q: And the folding enthalpy [2]?
A: The folding enthalpy was -9.39 kcal/mol.

Q: What does the source list for GGAACTGAAAAGTTCC ((((((....))))))?
A: Tm [1]: 56.4 °C; folding enthalpy [2]: -38.3 kcal/mol

Q: What does the source list for GGAACTGGAAACAGCTCC (((.(((....))).)))?
A: Tm [1]: 42.5 °C; folding enthalpy [2]: -28.5 kcal/mol

Q: With GGAAGCACGAAAGTGTCC (((..(((....)))))) as the sequence, how does the Tm [1] read?
A: The Tm was 31.5 °C.

Q: What about the folding enthalpy [2] of the same sequence?
A: Its folding enthalpy is -13.1 kcal/mol.

Q: Which Tm [1] does the source give for GGAAGCGAAAGCTACTCC ((((((....)))..))) here?
A: Its Tm is 30.8 °C.

Q: What about the folding enthalpy [2] of the same sequence?
A: The folding enthalpy was -13.3 kcal/mol.

Q: With GGAAGCGAAAGCTAGTCC ((((((....)))..))) as the sequence, how does the Tm [1] read?
A: The Tm was 25.8 °C.

Q: And the folding enthalpy [2]?
A: The folding enthalpy was -9.98 kcal/mol.

Q: Which Tm [1] does the source give for GGAAGCGAAAGCTTCTCC ((((((....)))..))) here?
A: Its Tm is 53.3 °C.

Q: What about the folding enthalpy [2] of the same sequence?
A: Its folding enthalpy is -9.47 kcal/mol.

Q: Which Tm [1] does the source give for GGAAGGCGAAAGCCGTCC (((.(((....))).))) here?
A: Its Tm is 58 °C.

Q: What about the folding enthalpy [2] of the same sequence?
A: Its folding enthalpy is -15.5 kcal/mol.

Q: For GGAAGGCGAAAGCCTCC (((.(((....)))))), which Tm [1] is on record?
A: The Tm was 56.9 °C.

Q: And the folding enthalpy [2]?
A: The folding enthalpy was -14.1 kcal/mol.

Q: Which Tm [1] does the source give for GGAAGGGGAAACCCTTTC (.(((((....))))).) here?
A: Its Tm is 44.7 °C.

Q: What about the folding enthalpy [2] of the same sequence?
A: The folding enthalpy was -24.2 kcal/mol.

Q: For GGAAGGTCGAAAGACTCC (((..(((....)))))), which Tm [1] is on record?
A: Its Tm is 33.1 °C.

Q: What about the folding enthalpy [2] of the same sequence?
A: Its folding enthalpy is -13.8 kcal/mol.

Q: Which results are given for GGAATACGAAAGTACTCC (((.(((....))).)))?
A: Tm [1]: 39.5 °C; folding enthalpy [2]: -27.4 kcal/mol

Q: For GGAATAGAAATATTCC ((((((....)))))), which Tm [1] is on record?
A: The Tm was 41.7 °C.

Q: And the folding enthalpy [2]?
A: Its folding enthalpy is -29.3 kcal/mol.

Q: Which Tm [1] does the source give for GGAATAGGAAACTATCCC ((.((((....)))).)) here?
A: The Tm was 28 °C.

Q: And the folding enthalpy [2]?
A: Its folding enthalpy is -10.9 kcal/mol.

Q: Which Tm [1] does the source give for GGAATATCGAAAGATTCC (((..(((....)))))) here?
A: Its Tm is 33.3 °C.

Q: What about the folding enthalpy [2] of the same sequence?
A: Its folding enthalpy is -20 kcal/mol.

Q: What does the source list for GGAATCGAAAGATACTCC ((((((....)))..)))?
A: Tm [1]: 24.7 °C; folding enthalpy [2]: -9.63 kcal/mol

Q: Which results are given for GGAATCGAAAGATATTCC ((((((....)))..)))?
A: Tm [1]: 29.7 °C; folding enthalpy [2]: -16 kcal/mol

Q: What does the source list for GGAATCGAAAGATCTCC ((((((....))).)))?
A: Tm [1]: 30.8 °C; folding enthalpy [2]: -18.4 kcal/mol

Q: Which Tm [1] does the source give for GGAATCGAAAGATGTCC ((((((....))).))) here?
A: The Tm was 32.5 °C.

Q: What about the folding enthalpy [2] of the same sequence?
A: Its folding enthalpy is -15.6 kcal/mol.

Q: Which Tm [1] does the source give for GGAATCGAAAGATTGTCC ((((((....)))..))) here?
A: The Tm was 27.2 °C.

Q: And the folding enthalpy [2]?
A: The folding enthalpy was -11.1 kcal/mol.

Q: For GGAATCGGAAACGATCCC ((.((((....)))).)), which Tm [1] is on record?
A: Its Tm is 45.5 °C.

Q: And the folding enthalpy [2]?
A: Its folding enthalpy is -25.9 kcal/mol.

Q: With GGAATCTCGAAAGAGTCC (((..(((....)))))) as the sequence, how does the Tm [1] read?
A: Its Tm is 33.2 °C.

Q: What about the folding enthalpy [2] of the same sequence?
A: The folding enthalpy was -18.4 kcal/mol.

Q: Which Tm [1] does the source give for GGAATGCGAAAGCATCC (((.(((....)))))) here?
A: Its Tm is 55.5 °C.

Q: And the folding enthalpy [2]?
A: Its folding enthalpy is -15.9 kcal/mol.

Q: With GGAATGGCGAAAGCCTCC (((..(((....)))))) as the sequence, how does the Tm [1] read?
A: Its Tm is 36.7 °C.

Q: What about the folding enthalpy [2] of the same sequence?
A: The folding enthalpy was -10.2 kcal/mol.

Q: What does the source list for GGAATGGGAAACCATCCC ((.((((....)))).))?
A: Tm [1]: 38.6 °C; folding enthalpy [2]: -24 kcal/mol

Q: For GGAATGGGAAACTATTCC (((((.(....).))))), which Tm [1] is on record?
A: The Tm was 42.3 °C.

Q: And the folding enthalpy [2]?
A: The folding enthalpy was -25.9 kcal/mol.

Q: With GGAATTCCGAAAGGATCC (((..(((....)))))) as the sequence, how does the Tm [1] read?
A: The Tm was 28 °C.

Q: What about the folding enthalpy [2] of the same sequence?
A: The folding enthalpy was -10.9 kcal/mol.

Q: Which results are given for GGAATTCGAAAGAACTCC (((.(((....))).)))?
A: Tm [1]: 36.4 °C; folding enthalpy [2]: -28.1 kcal/mol

Q: Which results are given for GGAATTGGAAACAATTTC (.(((((....))))).)?
A: Tm [1]: 39.5 °C; folding enthalpy [2]: -32.8 kcal/mol

Q: Which Tm [1] does the source give for GGACAAACGAAAGTTTCC (((..(((....)))))) here?
A: The Tm was 25.4 °C.

Q: What about the folding enthalpy [2] of the same sequence?
A: The folding enthalpy was -9.9 kcal/mol.

Q: For GGACAACCGAAAGGTTCC (((..(((....)))))), which Tm [1] is on record?
A: The Tm was 29.4 °C.

Q: What about the folding enthalpy [2] of the same sequence?
A: Its folding enthalpy is -10.9 kcal/mol.

Q: For GGACAACGAAAGTTATCC (((.(((....))).))), which Tm [1] is on record?
A: Its Tm is 40 °C.

Q: What about the folding enthalpy [2] of the same sequence?
A: Its folding enthalpy is -29.4 kcal/mol.

Q: What does the source list for GGACAACGAAAGTTTCC (((.(((....))))))?
A: Tm [1]: 38.3 °C; folding enthalpy [2]: -20.1 kcal/mol

Q: Which Tm [1] does the source give for GGACACGAAAGTGAGTCC ((((((....)))..))) here?
A: Its Tm is 44.8 °C.

Q: And the folding enthalpy [2]?
A: Its folding enthalpy is -21 kcal/mol.
